Experimental data as given in ChEMBL document CHEMBL2311437, “Synthesis, molecular docking and evaluation of thiazolyl-pyrazoline derivatives containing benzodioxole as potential anticancer agents” (Bioorg Med Chem, 2013).
pIC50: −log10 of the molar value.

What was measured:
[1] = Antiproliferative activity against mouse B16/F10 cells after 48 hrs by MTT assay; type: functional, cell-based; details: B16-F10, 48 h
How it was run: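 Cells seeded 7×10^3/well, grown 24 h, then exposed 48 h to compounds at final 0.1–100 µg/mL. MTT (5 mg/mL in PBS) added for 4 h, then 10% SDS in 0.01 N HCl, 18 h at 37 °C. Absorbance read at 570 nm. Survival given as % of untreated cells. IC50 taken from replicates of 6 wells over at least three independent experiments.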

MCF7 [2] = assay: Antiproliferative activity against human MCF7 cells after 48 hrs by MTT assay; type: functional, cell-based; details: MCF7, 48 h
[3] = molecular target: Receptor tyrosine-protein kinase erbB-2 (Homo sapiens, UniProt P04626); assay: Inhibition of human HER2 cytoplasmic domain (amino acids 676 to 1245) expressed in Sf9 cells by DELFIA time resolved fluorometry
Chain of Receptor tyrosine-protein kinase erbB-2 (P04626 whole entry, the tested form may be a part): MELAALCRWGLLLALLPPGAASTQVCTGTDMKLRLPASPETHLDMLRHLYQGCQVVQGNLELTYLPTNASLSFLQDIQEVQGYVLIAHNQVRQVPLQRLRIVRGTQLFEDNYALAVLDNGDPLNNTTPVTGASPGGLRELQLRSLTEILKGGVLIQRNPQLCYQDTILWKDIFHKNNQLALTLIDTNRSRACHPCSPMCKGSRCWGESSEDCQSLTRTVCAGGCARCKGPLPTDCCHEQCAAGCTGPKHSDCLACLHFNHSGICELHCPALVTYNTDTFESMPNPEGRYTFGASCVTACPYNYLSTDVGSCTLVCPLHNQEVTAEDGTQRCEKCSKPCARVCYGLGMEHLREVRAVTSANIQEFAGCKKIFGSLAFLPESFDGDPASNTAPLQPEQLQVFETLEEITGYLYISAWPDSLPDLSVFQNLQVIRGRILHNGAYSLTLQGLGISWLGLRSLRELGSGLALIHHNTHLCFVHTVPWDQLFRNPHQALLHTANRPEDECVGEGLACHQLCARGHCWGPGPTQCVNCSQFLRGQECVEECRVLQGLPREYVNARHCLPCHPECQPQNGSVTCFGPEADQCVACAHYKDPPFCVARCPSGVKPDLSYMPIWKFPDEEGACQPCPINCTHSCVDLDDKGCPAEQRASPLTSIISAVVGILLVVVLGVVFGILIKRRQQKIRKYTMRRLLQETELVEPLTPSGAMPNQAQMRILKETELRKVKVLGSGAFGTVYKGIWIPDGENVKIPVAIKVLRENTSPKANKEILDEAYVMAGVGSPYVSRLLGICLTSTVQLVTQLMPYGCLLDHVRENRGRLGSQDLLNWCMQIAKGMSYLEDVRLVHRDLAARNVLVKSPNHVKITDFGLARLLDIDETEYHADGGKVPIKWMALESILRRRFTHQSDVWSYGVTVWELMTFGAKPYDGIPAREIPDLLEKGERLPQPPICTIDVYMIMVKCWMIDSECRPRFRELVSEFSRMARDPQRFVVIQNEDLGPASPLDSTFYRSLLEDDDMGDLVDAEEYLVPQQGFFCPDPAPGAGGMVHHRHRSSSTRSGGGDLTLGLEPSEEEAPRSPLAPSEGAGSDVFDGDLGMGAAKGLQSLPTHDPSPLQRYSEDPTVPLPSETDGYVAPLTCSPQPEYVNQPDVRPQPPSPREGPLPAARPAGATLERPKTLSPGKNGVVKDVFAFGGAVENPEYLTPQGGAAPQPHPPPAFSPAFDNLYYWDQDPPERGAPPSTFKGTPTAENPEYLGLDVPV
How it was run: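 His6-tagged HER-2 was expressed in Sf-9 cells (3-day infection) and Ni-NTA purified at 4 °C. Assay measures autophosphorylation. Compound in 25 mM HEPES pH 7.4 (DMSO <0.1%) preincubated 10 min at RT with 12.5 ng enzyme. Then buffer (MnCl2, Na3VO4, DTT) and 0.1 mM ATP-50 mM MgCl2 (stock mix) added for 1 h. Readout: europium anti-phosphotyrosine, 1 h, ex 340/em 615 nm. IC50 from eight-concentration inhibition curves.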

B16-F10 = assay: Induction of apoptosis in mouse B16/F10 cells assessed as increase in cleaved caspase 3 levels after 24 hrs by Western blotting method; type: functional, cell-based
How it was run: (§1)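 Cells treated 24 h, harvested and lysed in Tris pH 7.5/NaCl/NP-40 buffer with phosphatase and protease inhibitors. Protein quantified by BCA. Separation by 10% SDS–PAGE, transfer to PVDF, blocking in 5% milk 2 h at RT. Probed overnight at 4 °C with anti-HER-2 or anti-cleaved caspase 3, then HRP secondary antibody.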

MCF7 [4] = assay: Induction of apoptosis in human MCF7 cells assessed as increase in cleaved caspase 3 levels after 24 hrs by Western blotting method; type: functional, cell-based; how it was run: as §1
[5] = molecular target: Receptor tyrosine-protein kinase erbB-2 (Mus musculus) (UniProt P70424); assay: Inhibition of HER2 in mouse B16/F10 cells assessed as down regulation of HEr2 protein levels after 24 hrs by Western blotting method; type: cell-based; how it was run: as §1
Chain of Receptor tyrosine-protein kinase erbB-2 (Mus musculus) (P70424 whole entry): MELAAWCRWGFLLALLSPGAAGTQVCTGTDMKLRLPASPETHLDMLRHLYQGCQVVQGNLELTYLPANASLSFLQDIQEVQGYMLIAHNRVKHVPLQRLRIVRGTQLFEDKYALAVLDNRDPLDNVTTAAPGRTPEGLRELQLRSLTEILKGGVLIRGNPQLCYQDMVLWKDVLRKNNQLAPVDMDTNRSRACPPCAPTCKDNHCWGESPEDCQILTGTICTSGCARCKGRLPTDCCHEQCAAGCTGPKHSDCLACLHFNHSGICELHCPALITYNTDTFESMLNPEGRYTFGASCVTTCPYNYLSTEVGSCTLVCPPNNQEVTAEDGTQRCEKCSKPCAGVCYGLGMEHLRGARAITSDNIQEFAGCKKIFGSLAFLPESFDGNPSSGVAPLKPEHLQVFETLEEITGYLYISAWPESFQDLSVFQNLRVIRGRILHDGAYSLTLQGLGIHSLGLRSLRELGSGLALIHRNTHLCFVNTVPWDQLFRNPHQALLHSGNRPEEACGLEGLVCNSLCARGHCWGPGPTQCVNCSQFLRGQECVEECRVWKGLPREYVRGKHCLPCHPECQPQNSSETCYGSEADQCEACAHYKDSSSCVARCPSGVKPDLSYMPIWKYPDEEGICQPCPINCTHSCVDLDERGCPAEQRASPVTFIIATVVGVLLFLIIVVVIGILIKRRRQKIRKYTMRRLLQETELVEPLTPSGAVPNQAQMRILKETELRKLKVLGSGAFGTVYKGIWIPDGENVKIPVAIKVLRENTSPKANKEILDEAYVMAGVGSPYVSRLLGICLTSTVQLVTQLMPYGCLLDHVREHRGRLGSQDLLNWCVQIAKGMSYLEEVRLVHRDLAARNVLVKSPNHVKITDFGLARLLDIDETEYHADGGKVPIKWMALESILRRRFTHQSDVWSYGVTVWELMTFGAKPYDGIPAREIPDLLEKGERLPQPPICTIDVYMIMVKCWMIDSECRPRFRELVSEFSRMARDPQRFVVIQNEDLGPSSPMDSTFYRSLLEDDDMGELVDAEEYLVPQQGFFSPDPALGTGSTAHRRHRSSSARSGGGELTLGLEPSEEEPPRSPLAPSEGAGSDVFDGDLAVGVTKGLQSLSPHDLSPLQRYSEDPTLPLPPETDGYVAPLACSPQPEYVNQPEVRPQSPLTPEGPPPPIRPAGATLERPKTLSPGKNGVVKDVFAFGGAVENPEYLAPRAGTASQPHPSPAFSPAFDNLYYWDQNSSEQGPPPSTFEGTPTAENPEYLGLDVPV

SMILES	pIC50 (MCF7 [2])	pIC50 [3]	inhibition [5]	pIC50 [1]	Activity (B16-F10)	Activity (MCF7 [4])
COc1ccc(C2=NN(c3nc(-c4ccc(Br)cc4)cs3)C(c3ccc4c(c3)OCCO4)C2)cc1 (stereo not given)	5.60			5.60		
C#Cc1cccc(Nc2ncnc3cc(OCCOC)c(OCCOC)cc23)c1 [ERLOTINIB]				7.30		
COc1ccc(-c2csc(N3N=C(c4ccc(Br)cc4)CC3c3ccc4c(c3)OCCO4)n2)cc1 (stereo not given)	6.06	5.88		5.95		
Clc1ccc(C2=NN(c3nc(-c4ccc(Br)cc4)cs3)C(c3ccc4c(c3)OCO4)C2)cc1 (stereo not given)	5.76	5.62		5.82		
COc1ccc(-c2csc(N3N=C(c4ccc(Cl)cc4)CC3c3ccc4c(c3)OCO4)n2)cc1 (stereo not given)	5.62			5.63		
Fc1ccc(C2=NN(c3nc(-c4ccc(Br)cc4)cs3)C(c3ccc4c(c3)OCCO4)C2)cc1 (stereo not given)	5.38			5.39		
COc1ccc(-c2csc(N3N=C(c4ccc(F)cc4)CC3c3ccc4c(c3)OCO4)n2)cc1 (stereo not given)	5.44			5.40		
Brc1ccc(C2=NN(c3nc(-c4ccc(Br)cc4)cs3)C(c3ccc4c(c3)OCO4)C2)cc1 (stereo not given)	7.05	6.74	Dose-dependent effect	6.92	Dose-dependent effect	Dose-dependent effect
COc1ccc(-c2csc(N3N=C(c4ccc(C)cc4)CC3c3ccc4c(c3)OCCO4)n2)cc1 (stereo not given)	5.57			5.54		
COc1ccc(C2=NN(c3nc(-c4ccc(Br)cc4)cs3)C(c3ccc4c(c3)OCO4)C2)cc1 (stereo not given)	5.61			5.60		
COc1ccc(-c2csc(N3N=C(c4ccc(C)cc4)CC3c3ccc4c(c3)OCO4)n2)cc1 (stereo not given)	5.84			5.82		

Continued by rising pIC50 (MCF7 [2]), values first:

pIC50 (MCF7 [2])	pIC50 [3]	inhibition [5]	SMILES	pIC50 [1]	Activity (B16-F10)	Activity (MCF7 [4])
5.34			COc1ccc(-c2csc(N3N=C(c4ccc(F)cc4)CC3c3ccc4c(c3)OCCO4)n2)cc1 (stereo not given)	5.35		
5.46			Fc1ccc(C2=NN(c3nc(-c4ccc(Br)cc4)cs3)C(c3ccc4c(c3)OCO4)C2)cc1 (stereo not given)	5.42		
5.52			COc1ccc(-c2csc(N3N=C(c4ccc(Cl)cc4)CC3c3ccc4c(c3)OCCO4)n2)cc1 (stereo not given)	5.51		
5.56			COc1ccc(C2=NN(c3nc(-c4ccc(OC)cc4)cs3)C(c3ccc4c(c3)OCO4)C2)cc1 (stereo not given)	5.57		
5.56			COc1ccc(C2=NN(c3nc(-c4ccc(OC)cc4)cs3)C(c3ccc4c(c3)OCCO4)C2)cc1 (stereo not given)	5.52		
5.65			Clc1ccc(C2=NN(c3nc(-c4ccc(Br)cc4)cs3)C(c3ccc4c(c3)OCCO4)C2)cc1 (stereo not given)	5.67		
5.80			Cc1ccc(C2=NN(c3nc(-c4ccc(Br)cc4)cs3)C(c3ccc4c(c3)OCCO4)C2)cc1 (stereo not given)	5.77		
5.85	5.65		Cc1ccc(C2=NN(c3nc(-c4ccc(Br)cc4)cs3)C(c3ccc4c(c3)OCO4)C2)cc1 (stereo not given)	5.86		
6.49	6.34		Brc1ccc(C2=NN(c3nc(-c4ccc(Br)cc4)cs3)C(c3ccc4c(c3)OCCO4)C2)cc1 (stereo not given)	6.37		
6.57	6.07		COc1ccc(-c2csc(N3N=C(c4ccc(Br)cc4)CC3c3ccc4c(c3)OCO4)n2)cc1 (stereo not given)	6.49		
